How the values were obtained:
[1] = tested on: patients; conditions: cited from earlier work
[2] = Population PK analysis; type: in vivo, human
In short: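 Oral dosing; patients fasted 1 h before and 2 h after. Sparse plasma samples were taken pre-dose and 1–3 h post-dose on days 29, 43 and 99, with richer sampling on the intermittent schedule. Two-compartment model with first-order absorption and elimination, fitted by first-order conditional estimation with interaction. It estimated clearance, intercompartment clearance, central/peripheral volumes, absorption rate, inter-subject variability and residual error, and explored covariates.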

[3] = tested on: patients; conditions: cited from earlier work; remark: listed apart in the source
[4] = GSK458 as mono-therapy, estimate (SD)

Compound	Most frequently reported treatment-related toxicities, single agent [1]	Plasma half-life ([1]; no reference given)	Recommended phase II dose (RP2D), single agent ([1]; once daily) [mg]	Clearance, CL/F [2, 4]	Volume of central compartment Vc/F [2, 4]	Volume of peripheral compartment Vp/F [2, 4]	Vd ([2]; human, in vivo, oral) [L]	clearance ([2]; human, in vivo, oral) [mL/min]	PK of GSK458 alone versus in combination with trametinib (post hoc estimates) ([2]; in vivo)	Inter-compartment clearance ([2]; population PK model of GSK458) [L/h]	Inter-individual variability on central volume ([2]; population PK model of GSK458) [%]	Inter-individual variability on clearance ([2]; population PK model of GSK458)	Peripheral volume of distribution ([2]; population PK model of GSK458) [L]	Most frequently reported treatment-related adverse events, single agent [3]	Maximum tolerated dose (MTD), single agent ([3]; once daily) [mg]
CC(=O)Nc1cccc(-n2c(=O)n(C3CC3)c(=O)c3c(Nc4ccc(I)cc4F)n(C)c(=O)c(C)c32)c1 [trametinib]	rash or acneiform dermatitis, diarrhea, fatigue, nausea, and vomiting	five days	2	–	–	–	–	–	–	–	–	–	–	–	–
COc1ncc(-c2ccc3nccc(-c4ccnnc4)c3c2)cc1NS(=O)(=O)c1ccc(F)cc1F [GSK458]	–	–	–	3.88 (1.9) L/h	17.81 (17.4) L	54.67 (48.7) L	8.95	54.2	No significant difference was observed	2.71	~97	approximately 53%	38.4	diarrhea, fatigue, nausea, decreased appetite, vomiting, and hyerpglycemia	2.5

From PMC7574157 (Investigational new drugs, 2016)
